Activity calls are given as the source filed them. The calls are words filed in the database; no cut-off is given here. *1 amine or outer side, *2 acyl side, *3 side chain or, on linkers, in order; H or OH if unused. Where a SMILES comes first, the peptide text is derived from it. [ ]: non-standard residue; d: D form. The star is where a group is joined. X7 = O=C([C@H](Cc1ccc(-c2cccc([N+](=O)[O-])c2)cc1)N[*:1])[*:2]; Phe(4-(2-MeO-Ph)) = COc1ccccc1-c1ccc(C[C@H](N)C(=O)O)cc1; X3 = COc1cccc(OC)c1-c1ccc(C[C@H](N[*:1])C(=O)[*:2])cc1; X6 = COc1ccc(-c2ccc(C[C@H](N[*:1])C(=O)[*:2])cc2)cc1OC; X5 = N#Cc1ccc(-c2ccc(C[C@H](N[*:1])C(=O)[*:2])cc2)cc1; Bip(4'-Me) = Cc1ccc(-c2ccc(C[C@H](N)C(=O)O)cc2)cc1; X4 = O=C([C@H](Cc1ccc(C2=CCCCC2)cc1)N[*:1])[*:2]; Biotin = O=C1N[C@H]2[C@H](CS[C@H]2CCCCC(=O)*)N1; X1 = O=C([C@H](Cc1ccc(C2CCCCC2)cc1)N[*:1])[*:2]
Key:
Assay type in all cases: cell-based
[1] = molecular target: T1, Integrin alpha-4/beta-7 (Mus musculus) (UniProt Q00651+P26011); assay: Inhibition of alpha4beta7 assessed as inhibition of Mn(2+)-activated adhesion of mouse TK-1 T cells to mouse MAdCAM-1 at 50 uM incubated for 1 hr by cell adhesion assay
How it was run: (§1)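 TK-1 cells (mouse AKR/Cum α4β7+/α4β1− CD8 T lymphoma), grown at 37 °C in RPMI 1640 with 10% FCS and 0.05 mM β-mercaptoethanol, were washed and held 1 h at room temperature in HBSS/10 mM Hepes with peptide. They were then activated with 2 mM MnCl₂ and added at 10⁶ cells/well to glass slides coated with mouse MAdCAM-1-Fc (10 μg/ml, FBS-blocked). Adhesion ran 30 min.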

[2] = molecular target: T1, Integrin alpha-4/beta-7 (Mus musculus); assay: Inhibition of alpha4beta7 assessed as inhibition of Mn(2+)-activated adhesion of mouse TK-1 T cells to mouse MAdCAM-1 at 100 uM incubated for 1 hr by cell adhesion assay; how it was run: as §1
[3] = molecular target: T1, Integrin alpha-4/beta-7 (Mus musculus); assay: Inhibition of alpha4beta7 assessed as inhibition of Mn(2+)-activated adhesion of mouse TK-1 T cells to mouse MAdCAM-1 at 25 uM incubated for 1 hr by cell adhesion assay; how it was run: as §1
[4] = molecular target: T1, Integrin alpha-4/beta-7 (Mus musculus); assay: Inhibition of alpha4beta7 assessed as inhibition of Mn(2+)-activated adhesion of mouse TK-1 T cells to mouse MAdCAM-1 at <5 to 10 uM incubated for 1 hr by cell adhesion assay; how it was run: as §1

Row | Compound | inhibition [1] [%] | inhibition [2] [%] | inhibition [3] | inhibition [4]
1 | N=C(N)NCCC[C@H](NC(=O)[C@H](CCCNC(=N)N)NC(=O)[C@H](CC(=O)O)NC(=O)[C@H](Cc1ccc(O)cc1)NC(=O)[C@@H](CCCNC(=N)N)NC(=O)[C@@H](CCCNC(=N)N)NC(=O)[C@@H](CCCNC(=N)N)NC(=O)[C@@H](CCCNC(=N)N)NC(=O)[C@@H](CCCNC(=N)N)NC(=O)[C@@H](CCCNC(=N)N)NC(=O)[C@@H](CCCNC(=N)N)NC(=O)[C@@H](CCCNC(=N)N)NC(=O)[C@@H](CCCNC(=N)N)NC(=O)CCCC[C@@H]1SC[C@@H]2NC(=O)N[C@@H]21)C(=O)N[C@@H](CCC(=O)O)C(=O)N[C@@H](Cc1ccc(O)cc1)C(=O)O | 66.4 | 71.3 | – | –
2 | N=C(N)NCCC[C@H](NC(=O)CCCC[C@@H]1SC[C@@H]2NC(=O)N[C@@H]21)C(=O)N[C@@H](CCCNC(=N)N)C(=O)N[C@@H](CCCNC(=N)N)C(=O)N[C@@H](CCCNC(=N)N)C(=O)N[C@@H](CCCNC(=N)N)C(=O)N[C@@H](CCCNC(=N)N)C(=O)N[C@@H](CCCNC(=N)N)C(=O)N[C@@H](CCCNC(=N)N)C(=O)N[C@@H](CCC(=O)O)C(=O)N[C@@H](CCCNC(=N)N)C(=O)N[C@@H](Cc1ccc(O)cc1)C(=O)O (Biotin-RRRRRRRRERY-OH) | 8.73 | 18.2 | – | –
3 | Cc1ccc(-c2ccc(C[C@H](NC(=O)[C@H](CCCNC(=N)N)NC(=O)[C@H](CCC(=O)O)NC(=O)[C@H](CCCNC(=N)N)NC(=O)[C@H](CCCNC(=N)N)NC(=O)[C@H](CCCNC(=N)N)NC(=O)[C@H](CCCNC(=N)N)NC(=O)[C@H](CCCNC(=N)N)NC(=O)[C@H](CCCNC(=N)N)NC(=O)[C@H](CCCNC(=N)N)NC(=O)[C@H](CCCNC(=N)N)NC(=O)CCCC[C@@H]3SC[C@@H]4NC(=O)N[C@@H]43)C(=O)O)cc2)cc1 (Biotin-RRRRRRRRER[Bip(4'-Me)]-OH) | 47.4 | 57.3 | – | –
4 | COc1ccccc1-c1ccc(C[C@H](NC(=O)[C@H](CCCNC(=N)N)NC(=O)[C@H](CCC(=O)O)NC(=O)[C@H](CCCNC(=N)N)NC(=O)[C@H](CCCNC(=N)N)NC(=O)[C@H](CCCNC(=N)N)NC(=O)[C@H](CCCNC(=N)N)NC(=O)[C@H](CCCNC(=N)N)NC(=O)[C@H](CCCNC(=N)N)NC(=O)[C@H](CCCNC(=N)N)NC(=O)[C@H](CCCNC(=N)N)NC(=O)CCCC[C@@H]2SC[C@@H]3NC(=O)N[C@@H]32)C(=O)O)cc1 (Biotin-RRRRRRRRER[Phe(4-(2-MeO-Ph))]-OH) | 48.1 | 47.1 | – | –
5 | N=C(N)NCCC[C@H](NC(=O)CCCC[C@@H]1SC[C@@H]2NC(=O)N[C@@H]21)C(=O)N[C@@H](CCCNC(=N)N)C(=O)N[C@@H](CCCNC(=N)N)C(=O)N[C@@H](CCCNC(=N)N)C(=O)N[C@@H](CCCNC(=N)N)C(=O)N[C@@H](CCCNC(=N)N)C(=O)N[C@@H](CCCNC(=N)N)C(=O)N[C@@H](CCCNC(=N)N)C(=O)N[C@@H](CCC(=O)O)C(=O)N[C@@H](CCCNC(=N)N)C(=O)N[C@@H](Cc1ccc(C2CCCCC2)cc1)C(=O)O (Biotin-RRRRRRRRER[X1]-OH) | 71.7 | 64.8 | Active | inactive
6 | COc1cccc(OC)c1-c1ccc(C[C@H](NC(=O)[C@H](CCCNC(=N)N)NC(=O)[C@H](CCC(=O)O)NC(=O)[C@H](CCCNC(=N)N)NC(=O)[C@H](CCCNC(=N)N)NC(=O)[C@H](CCCNC(=N)N)NC(=O)[C@H](CCCNC(=N)N)NC(=O)[C@H](CCCNC(=N)N)NC(=O)[C@H](CCCNC(=N)N)NC(=O)[C@H](CCCNC(=N)N)NC(=O)[C@H](CCCNC(=N)N)NC(=O)CCCC[C@@H]2SC[C@@H]3NC(=O)N[C@@H]32)C(=O)O)cc1 (Biotin-RRRRRRRRER[X3]-OH) | 38.3 | 50.9 | – | –
7 | N=C(N)NCCC[C@H](NC(=O)CCCC[C@@H]1SC[C@@H]2NC(=O)N[C@@H]21)C(=O)N[C@@H](CCCNC(=N)N)C(=O)N[C@@H](CCCNC(=N)N)C(=O)N[C@@H](CCCNC(=N)N)C(=O)N[C@@H](CCCNC(=N)N)C(=O)N[C@@H](CCCNC(=N)N)C(=O)N[C@@H](CCCNC(=N)N)C(=O)N[C@@H](CCCNC(=N)N)C(=O)N[C@@H](CCC(=O)O)C(=O)N[C@@H](CCCNC(=N)N)C(=O)N[C@@H](Cc1ccc(C2=CCCCC2)cc1)C(=O)O (Biotin-RRRRRRRRER[X4]-OH) | 49.7 | 59.1 | – | –
8 | N#Cc1ccc(-c2ccc(C[C@H](NC(=O)[C@H](CCCNC(=N)N)NC(=O)[C@H](CCC(=O)O)NC(=O)[C@H](CCCNC(=N)N)NC(=O)[C@H](CCCNC(=N)N)NC(=O)[C@H](CCCNC(=N)N)NC(=O)[C@H](CCCNC(=N)N)NC(=O)[C@H](CCCNC(=N)N)NC(=O)[C@H](CCCNC(=N)N)NC(=O)[C@H](CCCNC(=N)N)NC(=O)[C@H](CCCNC(=N)N)NC(=O)CCCC[C@@H]3SC[C@@H]4NC(=O)N[C@@H]43)C(=O)O)cc2)cc1 (Biotin-RRRRRRRRER[X5]-OH) | 45 | 57 | – | –
9 | COc1ccc(-c2ccc(C[C@H](NC(=O)[C@H](CCCNC(=N)N)NC(=O)[C@H](CCC(=O)O)NC(=O)[C@H](CCCNC(=N)N)NC(=O)[C@H](CCCNC(=N)N)NC(=O)[C@H](CCCNC(=N)N)NC(=O)[C@H](CCCNC(=N)N)NC(=O)[C@H](CCCNC(=N)N)NC(=O)[C@H](CCCNC(=N)N)NC(=O)[C@H](CCCNC(=N)N)NC(=O)[C@H](CCCNC(=N)N)NC(=O)CCCC[C@@H]3SC[C@@H]4NC(=O)N[C@@H]43)C(=O)O)cc2)cc1OC (Biotin-RRRRRRRRER[X6]-OH) | 37.9 | 50.1 | – | –
10 | N=C(N)NCCC[C@H](NC(=O)CCCC[C@@H]1SC[C@@H]2NC(=O)N[C@@H]21)C(=O)N[C@@H](CCCNC(=N)N)C(=O)N[C@@H](CCCNC(=N)N)C(=O)N[C@@H](CCCNC(=N)N)C(=O)N[C@@H](CCCNC(=N)N)C(=O)N[C@@H](CCCNC(=N)N)C(=O)N[C@@H](CCCNC(=N)N)C(=O)N[C@@H](CCCNC(=N)N)C(=O)N[C@@H](CCC(=O)O)C(=O)N[C@@H](CCCNC(=N)N)C(=O)N[C@@H](Cc1ccc(-c2cccc([N+](=O)[O-])c2)cc1)C(=O)O (Biotin-RRRRRRRRER[X7]-OH) | 50.5 | 60.3 | – | –
